WT yeast gro inh = growth inhibition of WT yeast, mitochondrial fusion screen. 190,000 tested, 2.1% active. mitochondrial fusion phenotypic screen, WT strain. AID 1362. inhibition, % at 10 µM; in the data active means inhibition above about 58%; tested in S. cerevisiae
BB579 growth dn = reduces growth of yeast BB579 in restrictive medium | 140,000 tested, 0.51% active | inhibition, % at 10 µM | S. cerevisiae BB579 growth, OD615, 48 h;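 active means inhibition above a set limit, 3 SD over the mean compound inhibition, cut at about 44% in these data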
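Material: Saccharomyces cerevisiae DeaD strain BB579, replicative lifespan model yeast; buffer or medium: CSMM-D restrictive synthetic medium containing dextrose (glucose); compound: 10 µM single dose, DMSO 0.25%; timing: 48 h compound exposure at 30 °C after 4 h preincubation; signal: turbidity as optical density at 615 nm; benchmarks: positive control amphotericin B 10 µg/mL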
Yeast lifespan up = extends the lifespan of yeast. S. cerevisiae growth with nicotinamide, OD615; deaD strain in restrictive glucose medium. inhibition of the nicotinamide effect, % at 10 µM. 130,000 tested, 0.68% active. AID 775;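 active means inhibition above a set limit, placed 3 SD over the median of all compounds, cut at about 26% in these data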;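 further: 0% = nicotinamide-treated wells and 100% = cells grown without nicotinamide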
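assay system = DeaD-strain S. cerevisiae | measured by = absorbance at 615 nm | probe or stimulus = nicotinamide 1.5 mM | buffer or medium = CSMM-D glucose medium, restrictive | times = 48 h at 30 °C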
RAM inhibit = inhibitors of the yeast RAM network | S. cerevisiae dse1pr::URA3 reporter, 5-FOA growth OD615, 2 d; analog-sensitive cbk1-as2 kinase mutant strain | inhibition, % at 50 µM | 190,000 tested, 1.8% active | AID 868;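 active means inhibition above a set limit, 3 SD over mean compound inhibition, cut at about 8.4% in these data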;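 further: 0% = DMSO-only wells with no growth and 100% = 10 µM 1-NA-PP1 full growth; inhibition rescues growth on 5-FOA so higher OD means more RAM inhibition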
RAM efflux-def = restores 5-FOA growth of efflux-deficient yeast; S. cerevisiae efflux-deficient reporter strain, 5-FOA growth OD615, 2 days; 1,200 tested, under 10 active; shares compounds with RAM inhibit; AID 1305; max inhibition, %; call rule not given here;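 further: plate controls were vehicle for no effect and reference inhibitor for full effect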
Starred values were filed as active, the others as inactive; x = no result shown. An excerpt weighted towards active compounds, which were near 4.3% of everything screened.

SMILES	WT yeast gro inh	BB579 growth dn	Yeast lifespan up	RAM inhibit	RAM efflux-def
COc1ccccc1OCCCC(=O)Nc1ccc([N+](=O)[O-])cc1Br	-1.8	x	x	4.4	x
CSc1nnc(C)c(/C=C/NOCc2cccc(F)c2)n1	4.6	x	x	0.2	x
Cc1ccc(NC(=O)COC(=O)COc2ccc(Cl)cc2C)c([N+](=O)[O-])c1	-33.1	-38.4	0.6	11.6*	1.4
Cc1cccc(C(=O)N/N=C2/SCC(=O)N2Cc2ccccc2)c1	-16.5	x	x	1.6	x
CC(=O)Oc1cccc(N2C(=O)c3ccc(C(=O)Nc4c[nH]c(=O)[nH]c4=O)cc3C2=O)c1	1.4	x	x	12.5*	2.8
Cc1ccc(NC(=O)COC(=O)CCC(=O)c2ccc(C(C)(C)C)cc2)c([N+](=O)[O-])c1	-7.0	-28.2	8.3	13.7*	3.9
Cc1ccc(-n2[nH]c(C)c(/C=N/NC(=O)c3ccc([N+](=O)[O-])cc3)c2=O)c(C)c1	5.0	x	x	2.9	x
O=C(/C=C/c1ccc2c(c1)OCO2)NCCSCc1ccc(Cl)cc1Cl	46.5	-26.5	-9.4	12.2*	2.9
Fc1ccccc1CSc1nnc(-c2cnccn2)n1Cc1ccco1	7.6	-21.0	-7.3	3.0	x
COc1cc(NS(=O)(=O)c2ccc(NC(=S)NC(=O)/C=C/c3ccco3)cc2)ncn1	3.6	x	x	13.2*	3.6
CCC(=O)N1CCc2cc(S(=O)(=O)NC(Cc3ccccc3)C(=O)NC3CCCCC3)ccc21 (centres undefined)	-5.4	-30.8	8.4	14.0*	1.8
Cc1nn(Cc2c(Cl)cccc2Cl)c(C)c1NC(=O)Cn1nc([N+](=O)[O-])c(Cl)c1C	-3.3	-18.2	4.9	12.5*	1.7
CCCCOc1ccc(Cc2c(Cl)nc(SC)nc2N2CCOCC2)cc1	48.1	-44.8	5.6	8.3	x
CC1=C(C)CC(C(=O)Nc2ccc3c(c2)OCO3)C(C(=O)O)C1 (centres undefined)	-2.5	x	x	-0.9	x
COCCn1c(SCC(=O)Nc2nnc(C)s2)nnc1-c1ccncc1	2.0	-6.0	-4.0	-0.2	x
O=C1CC(C2CCCO2)C(=O)N1c1ccc(Cl)c(Cl)c1 (centres undefined)	-1.1	x	x	0.1	x
CCOC(=O)c1c(NC(=O)COC(=O)CCS(=O)(=O)c2ccc(C)cc2)sc(C)c1C	-11.3	-9.3	4.1	14.3*	2.6
O=C(Cn1ccc(C(F)(F)F)n1)N=Nc1c(O)[nH]c2ccc(Br)cc12	19.6	x	x	1.7	x
O=C(CSc1ccc(Br)cc1)Nc1ccccc1Oc1ccccc1	-6.8	-15.6	2.5	11.5*	2.0
N#C/C(=C\c1cn(CCOc2ccccc2)c2ccccc12)C(=O)NCC1CCCO1 (centres undefined)	-4.5	-46.7	-14.4	15.5*	3.3
O=C(c1ccccc1)N1CCN(C(=S)NCc2ccc3c(c2)OCO3)CC1	-2.2	-0.3	7.2	1.9	x
CCOC(=O)c1c(-c2cccc([N+](=O)[O-])c2)csc1NC(=O)CCCOc1ccccc1	-6.8	-10.0	13.1	14.1*	3.0
CC(C)C(c1nnnn1Cc1ccccc1)N(Cc1ccco1)Cc1cccs1 (centres undefined)	50.7	4.5	-7.4	13.2*	3.6
COc1ccc(CCNC(=O)c2ccc(Cl)c(S(=O)(=O)N(C)c3ccccc3)c2)cc1	11.1	-30.8	4.6	17.0*	2.9
Cc1cc(C)nc(N(C#N)CCOc2ccccc2)n1	-1.8	-7.4	-18.0	-1.3	x
SMILES	WT yeast gro inh	BB579 growth dn	Yeast lifespan up	RAM inhibit	RAM efflux-def
CCCCn1nnc(NC(=S)NC(=O)c2ccc(-c3cccc(Cl)c3Cl)o2)n1	77.6*	-14.3	7.6	13.5*	4.7
CC(C)(C)NC(=O)c1cccc(NC(=O)CSc2ccc(Cl)cc2)c1	0.0	-50.5	-0.5	5.0	x
Cc1cc(C)n(-c2ccc(C(=O)Oc3ccc4c(c3)OCO4)cc2)n1	12.2	-47.3	-6.6	12.6*	3.2
CCc1cc2c(SCC(=O)c3ccccc3)ncnc2s1	22.6	-7.0	x	1.3	x
Cc1cc(C(C)(C)C)cc(S(=O)(=O)Nc2ccc(O)c(C(=O)O)c2)c1C	-0.3	-14.3	-3.9	-0.1	x
Cc1cc2cc(CNC(=S)Nc3ccc(OC(F)(F)F)cc3)ccc2n1C	17.0	-26.7	7.9	4.0	x
CON/C=C(\C=Nc1ccc(Cl)cc1Cl)c1ncc(C(F)(F)F)cc1Cl	-14.4	-63.8	-4.3	12.6*	3.0
CC1(C)CC(=O)C2=C(C1)c1c(ccc3ccccc13)NC2c1ccco1 (centres undefined)	14.4	-7.7	-8.5	15.8*	1.8
CCOC(=O)c1sc(NC(=O)CSc2nnc(-c3ccc(OC)cc3)n2CCOC)nc1C	-1.9	-38.6	-3.3	12.4*	1.5
Cc1ccn2c(Nc3ccccc3C)c(-c3ccncc3)nc2c1	-12.6	-26.3	-0.3	1.7	x
CC[C@H](C)[C@H](NC(N)=O)C(=O)NCCc1ccc(OC)c(OC)c1	-8.8	x	x	1.8	x
COc1ccccc1Nc1nc2ccc(C)cc2cc1C#N	3.2	-54.9	3.0	4.8	x
CCOC(=O)c1c(-c2cccc([N+](=O)[O-])c2)csc1NC(=O)CCCOc1ccccc1OC	1.8	-41.7	x	14.8*	1.8
CCOC(=O)c1c(C)n(OC)c2ccc3c(no[n+]3[O-])c12	1.2	-30.1	-3.4	4.3	x
COc1ccc(-c2nc3ccccc3c(=O)n2CCOc2cccc(C)c2C)cc1	-1.1	-19.6	2.5	15.9*	4.8
CCCCNS(=O)(=O)c1ccc(NC(=O)Cc2ccccc2[N+](=O)[O-])cc1	6.5	x	x	3.1	x
CCNC(=O)NC(=O)C(C)OC(=O)C1CCN(S(=O)(=O)c2ccccc2C(=O)OC)CC1 (centres undefined)	11.3	x	x	1.5	x
O=C(/C=C/c1cccc([N+](=O)[O-])c1)NCCSCc1ccc(Cl)cc1Cl	21.0	-45.4	2.6	11.8*	2.7
CCN(c1ccccc1)S(=O)(=O)c1ccc(Cl)c(C(=O)NCCc2ccc(OC)cc2)c1	8.3	-14.6	2.1	12.3*	2.6
O=C(/C=C/c1cccc([N+](=O)[O-])c1)NCCSCc1ccccc1Cl	39.3	-33.5	-2.9	11.7*	2.0
COCCC1CCCCN1Cc1cn(-c2ccccc2)nc1-c1ccc2c(c1)OCO2 (centres undefined)	11.8	x	x	1.4	x
CCc1ccc(OCC(=O)N2c3ccccc3CCc3ccccc32)cc1	80.6*	-44.0	8.0	17.6*	6.0
S=C(NCCc1ccccc1)N1CCN(C2CCCCC2)CC1	2.9	x	x	1.0	x
O=C(O)CC/C(=C\c1ccc(N2CCOCC2)c([N+](=O)[O-])c1)c1nc2ccccc2s1	-9.8	x	x	2.5	x
COCCCNc1nc(SCc2ccccc2)nc2sc3c(c12)CCC3	42.0	-31.9	-18.5	15.8*	5.5
CCCCOn1c(C)c(C(=O)OCC)c2c3no[n+]([O-])c3ccc21	0.7	-40.1	-19.6	12.1*	1.4
CCOc1c2ccc(C(=O)NCc3ccc(C)cc3)cc2nn1CCOC	20.9	-16.5	-11.9	-0.1	x
